Drawing on ChEMBL document CHEMBL4038303, “Simultaneous Drug Targeting of the Promoter MYC G-Quadruplex and BCL2 i-Motif in Diffuse Large B-Cell Lymphoma Delays Tumor Growth” (J Med Chem, 2017), this text covers Activity, fold change (FC) and TGI for one compound.

One data set relates to HT. Briefly: Down regulation of BLC2 mRNA level in human HT cells up to 3 uM after 24 hrs by qPCR method. It is filed as functional, cell-based. The essentials:
(§1)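 DLBCL lines grown in RPMI with 10% FBS (SUDHL4 15% FBS) and penicillin/streptomycin. Cells exposed for 24 h to rising concentrations up to 3 μM; DMSO as vehicle control. Total RNA isolated, target mRNA measured by TaqMan real-time qPCR, normalized to TBP and expressed relative to untreated cells; triplicate experiments, two-tailed t test.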

The species entered for data set [1] is Homo sapiens. Briefly: Binding affinity to c-myc G-quadruplex DNA in human HT cells assessed as downregulation of MYC protein levels up to 3 uM after 24 hrs by Western blot analysis. Type of data set: cell-based. The procedure, abridged:
(§2)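 Cell lines treated 24 h with compound up to 3 μM, with untreated and DMSO-treated controls. Lysates (20 μg total protein) probed by Western blot for BCL2 or MYC with antibodies at 1:1000; actin as loading control. Blots representative of triplicate experiments.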
In general terms: Immunoblotting shows a protein as a band on a membrane.

The species entered for data set [2] is Homo sapiens. Briefly: Binding affinity to c-myc G-quadruplex DNA in MYC translocation-positive and BCL2 amplification-positive human U2932 cells assessed as downregulation of MYC mRNA levels up to 3 uM after 24 hrs by qPCR method relative to control. The essentials:
as §1

Data set [3] is filed under the species Homo sapiens. Briefly: Binding affinity to c-myc G-quadruplex DNA in BCL2 translocation-positive human SUDHL4 cells assessed as downregulation of MYC mRNA levels up to 3 uM after 24 hrs by qPCR method relative to control. The essentials:
as §1
In general terms: Quantitative PCR measures a nucleic acid by following its amplification.

The species entered for data set [4] is Homo sapiens. The experiment in a line: Binding affinity to BLC2 i-motif promoter DNA in BCL2 translocation-positive human SUDHL4 cells assessed as downregulation of Bcl2 mRNA levels at 1 to 3 uM after 24 hrs by qPCR method. The procedure, abridged:
as §1

The species named for data set [5] is Homo sapiens. Briefly: Binding affinity to BLC2 i-motif promoter DNA in BCL2 and MYC translocation-positive human VAL cells assessed as downregulation of Bcl2 mRNA levels at 1 to 3 uM after 24 hrs by qPCR method relative to control. The essentials: as §1
For data set [6], the species on record is Homo sapiens. The experiment in a line: Binding affinity to BLC2 i-motif promoter DNA in MYC translocation-positive and BCL2 amplification-positive human U2932 cells assessed as downregulation of Bcl2 mRNA levels at 1 to 3 uM after 24 hrs by qPCR method relative to control. The essentials:
as §1

Data set [7] is filed under the species Homo sapiens. Briefly: Binding affinity to BLC2 i-motif promoter DNA in human U2932 MYC translocation-positive and BCL2 amplification-positive cells assessed as downregulation of BCL2 protein levels at 1 to 3 uM after 24 hrs by Western blot analysis. The procedure, abridged:
as §2

The species entered for data set [8] is Homo sapiens. Briefly: Binding affinity to BLC2 i-motif promoter DNA in human VAL BCL2 and MYC translocation-positive cells assessed as downregulation of BCL2 protein levels at 1 to 3 uM after 24 hrs by Western blot analysis. The essentials: as §2
For data set [9], the species on record is Homo sapiens. The experiment in a line: Binding affinity to BLC2 i-motif promoter DNA in human SUDHL4 BCL2 translocation-positive cells assessed as downregulation of BCL2 protein levels at 1 to 3 uM after 24 hrs by Western blot analysis. The procedure, abridged:
as §2

For data set [10], the species on record is Homo sapiens. The experiment in a line: Stabilization of BCL2 i-motif promoter DNA in BCL2 and MYC translocation-positive human VAL cells assessed as potentiation of CPA-induced cytotoxicity by measuring fold reduction in CPA IC50 at 2 to 3 uM after 96 hrs by MTS assay. The procedure, abridged:
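MTS viability assay. 100 000 cells incubated 96 h with increasing CPA alone or with ligand (1−3 μM). Viability expressed relative to untreated cells. CPA IC50 fitted by Boltzmann sigmoidal equation with variable slope, and fold change in IC50 taken from the fitted values.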
In general terms: Formazan colour is commonly taken as a measure of viable cells.

The species named for data set [11] is Homo sapiens. Briefly: Stabilization of BCL2 i-motif promoter DNA in MYC translocation-positive and BCL2 amplification-positive human U2932 cells assessed as potentiation of CPA-induced apoptosis by measuring increase in caspase-3 activity at 3 uM after 24 hrs in presence of NSC-338258 by AFC based fluorescence assay (reference value: 30%).
The species named for data set [12] is Homo sapiens. The experiment in a line: Stabilization of BCL2 i-motif promoter DNA in BCL2 and MYC translocation-positive human VAL cells assessed as potentiation of CPA-induced apoptosis by measuring increase in caspase-3 activity at 3 uM after 24 hrs in presence of NSC-338258 by AFC based fluorescence assay (reference value: 30%).
The species entered for data set [13] is Homo sapiens. The experiment in a line: Stabilization of BCL2 i-motif promoter DNA in BCL2 translocation-positive human SUDHL4 cells assessed as potentiation of CPA-induced apoptosis by measuring increase in caspase-3 activity at 3 uM after 24 hrs in presence of NSC-338258 by AFC based fluorescence assay (reference value: 30%).
In data set [14] the test system is U2932. The experiment in a line: Potentiation of CPA-induced antitumor activity against human U2932 cells xenografted in SCID mouse assessed as tumor growth inhibition at 10 mg/kg, ip for 5 days cotreated with 7.5 mg/kg NSC-338258 measured on day 9 post first treatment (reference value: 50%). Type of data set: functional. The procedure, abridged:
(§3)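 U2932 DLBCL cells (10 × 10^6 in 100 μL sterile saline, viability >91%) injected subcutaneously into left flank of SCID mice (6−8 weeks, immunoglobulin ≤20 μg/mL). Mice pair-matched by tumor volume. Drugs given ip daily for 5 days, CPA 30 mg/kg; controls received all diluents. Tumor volume = a2 × b/2 (a smallest, b largest diameter); n = 5−8; Grubbs' test for outliers.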

The test system of data set [15] is U2932. The experiment in a line: Potentiation of CPA-induced antitumor activity against human U2932 cells xenografted in SCID mouse assessed as tumor growth inhibition at 10 mg/kg, ip for 5 days cotreated with 7.5 mg/kg NSC-338258 measured on day 12 post first treatment (reference value: 67%). Type of data set: functional. The essentials:
as §3

For data set [16], the system named is U2932. Briefly: Potentiation of CPA-induced antitumor activity against human U2932 cells xenografted in SCID mouse assessed as tumor growth inhibition at 10 mg/kg, ip for 5 days cotreated with 7.5 mg/kg NSC-338258 measured on day 15 post first treatment (reference value: 44%). It is filed as functional. The procedure, abridged:
as §3

In data set [17] the test system is Mus musculus. Briefly: Reduction in Myc mRNA level in tumor of SCID mouse xenografted with human U2932 cells at 10 mg/kg, ip administered for 5 consecutive days cotreated with CPA and NSC-338258 by qPCR method. It is filed as functional, organism-based. The procedure, abridged:
(§4)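 Tumors from U2932 xenograft SCID mice given ip treatment daily for 5 days were harvested. Total RNA was taken from the same tumor preparations used for protein lysates, and MYC or BCL2 mRNA was quantified by TaqMan qPCR normalized to TBP. Comparisons were made with diluent-treated mice or CPA-only mice.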

Data set [18] deals with Mus musculus. The experiment in a line: Reduction in Bcl2 mRNA level in tumor of SCID mouse xenografted with human U2932 cells at 10 mg/kg, ip administered for 5 consecutive days cotreated with CPA and NSC-338258 by qPCR method. It is filed as functional, organism-based. The essentials:
as §4

The subject of data set [19] is U2932. Briefly: Potentiation of CPA-induced antitumor activity against human U2932 cells xenografted in SCID mouse assessed as reduction in tumor burden AUC at 10 mg/kg, ip for 5 days cotreated with 5 to 7.5 mg/kg NSC-338258 measured on day 9 to 15 post first treatment. It is filed as functional, organism-based. The essentials:
as §3

Data set [20] concerns Mus musculus. Briefly: Toxicity in scid mouse xenografted with human U2932 cells assessed as change in body weight at 10 mg/kg, ip administered for 5 consecutive days in presence of CPA and NSC-338258. Type of data set: organism-based. The settings on record: in vivo. The procedure, abridged: (§5)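 SCID mice (6−8 weeks, female or male, serum immunoglobulin ≤20 μg/mL by ELISA) implanted subcutaneously in left flank with 10 × 10^6 U2932 cells in 100 μL saline; pair-matched by tumor volume; dosed ip daily for 5 days; controls received all compound diluents; tumor volume a2 × b/2; outliers by Grubbs' test; two-tailed t test with Šidák–Bonferroni correction.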

In data set [21] the test system is Mus musculus. The experiment in a line: Toxicity in scid mouse xenografted with human U2932 cells assessed as change in body weight at 10 mg/kg, ip administered for 5 consecutive days in presence of CPA. It is filed as organism-based. To be noted: in vivo. The procedure, abridged:
as §5

Data set [22] relates to U2932. The experiment in a line: Antitumor activity against human U2932 cells xenografted in SCID mouse assessed as reduction in tumor burden at 10 mg/kg, ip for 5 days cotreated with 5 to 7.5 mg/kg NSC-338258 measured on day 9 to 15 post first treatment.

For orientation: TGI means the reduction of tumour growth relative to the control group.

SMILES strings stand for the structures. Active and inactive are the calls of the source. The rule behind the calls is not given here.

For `COc1ccc2c(c1)CN([C@@H](C)[C@H]1CC[C@H]3[C@@H]4CC[C@H]5C[C@@H](O)CC[C@]5(C)[C@H]4CC[C@]13C)CO2`, the outcome with HT, in the data set listed under Homo sapiens [1], in the data set filed under Homo sapiens [2], in the data set filed under Homo sapiens [3] and with U2932 [22] was inactive. The Activity was 11 to 37% in the data set listed under Homo sapiens [4]; 11 to 37% in the data set listed under Homo sapiens [5]; 11 to 37% in the data set listed under Homo sapiens [6]; 100% in the data set filed under Homo sapiens [11]; 100% in the data set filed under Homo sapiens [12]; 100% in the data set filed under Homo sapiens [13]. The Activity entry in the data set on Mus musculus [20] and with Mus musculus [21] was “Non-Toxic” in each case. For the same compound, the result in the data set filed under Homo sapiens [7], in the data set listed under Homo sapiens [8], in the data set listed under Homo sapiens [9], in the data set on Mus musculus [17], in the data set on Mus musculus [18] and with U2932 [19] was Active. For the same compound, the fold change (FC) in the data set listed under Homo sapiens [10] came to 1.7. The TGI is listed as 50% with U2932 [14], 46% in the data set with U2932 [15] and 37% in the data set with U2932 [16].
